{"source": "PubChem BioAssay", "note": "Activity calls are given as the source filed them.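 How the source made its calls: active means GFP response above 150% of the DMSO control; inconclusive means fewer than 70 events counted in any yeast strain; inactive means the rest.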", "data": [{"test": "RPL19A-GFP modulators, yeast TOR pathway, confirmation, cell-based, S. cerevisiae, flow cytometry, cherry picks, mother/daughter gates (AID 2270)", "settings": "S. cerevisiae RPL19A-GFP strain, 3 h, measured here: mother cell gate, at 10 µM, stronger effect = lower value, 100 = same GFP as DMSO wells", "units": {"GFP response vs DMSO": "%"}, "values": [{"smiles": "O=C(/C=C/c1ccc(F)cc1)NC(=S)NNC(=O)c1cnccn1", "GFP response vs DMSO": 105}, {"smiles": "Cc1ccc(/C=C/C(=O)c2ccc(C)cc2)cc1", "GFP response vs DMSO": 99.3}, {"smiles": "Cc1nn(Cc2ccc([N+](=O)[O-])cc2)c(=O)n1-c1cccc(Cl)c1", "GFP response vs DMSO": 96.6}, {"smiles": "Cn1c(=O)[nH]c(=O)c2c1nc(N1CCCCC1)n2CCOc1ccccc1", "GFP response vs DMSO": 100}, {"smiles": "COC(=O)NC1CCC(CC2CCC(NC(=O)OC)CC2)CC1", "note": "(stereo not given)", "GFP response vs DMSO": 99.4}, {"smiles": "COCCNC(=O)c1ccc(Cl)c(Cl)c1", "GFP response vs DMSO": 95.3}, {"smiles": "COc1cc(-c2nc3ccccn3c2NCC2CCCO2)ccc1O", "note": "(stereo not given)", "GFP response vs DMSO": 102}, {"smiles": "CC(=O)Nc1ccc(NC(=O)c2nc(S(=O)(=O)Cc3cccc(C)c3)ncc2Cl)cc1", "GFP response vs DMSO": 103}, {"smiles": "O=C(COc1ccccc1[N+](=O)[O-])Nc1ccc(NC(=O)c2cc3ccccc3o2)cc1", "GFP response vs DMSO": 99.3}, {"smiles": "CCOC(=O)/C(=N\\NC(=O)c1ccccc1)c1ccccc1", "GFP response vs DMSO": 98.1}, {"smiles": "COC(=O)c1ccc(N2C(=O)CC(Sc3n[nH]c(C)n3)C2=O)cc1", "note": "(stereo not given)", "GFP response vs DMSO": 98}, {"smiles": "CC(C)C(=O)NC(c1cccs1)c1cc([N+](=O)[O-])c2cccnc2c1O", "note": "(stereo not given)", "GFP response vs DMSO": 95.8}, {"smiles": "Cc1ccc(/C=N/Nc2ncc(Cl)cc2Cl)s1", "GFP response vs DMSO": 78.2}, {"smiles": "CCOC(=O)Cc1csc(NC(=O)c2sc3nc4c(C)cc(C)cc4cc3c2N)n1", "GFP response vs DMSO": 97.7}, {"smiles": "Cn1cc([N+](=O)[O-])c(C(=O)Nc2nc(-c3ccc(Cl)cc3)cs2)n1", "GFP response vs DMSO": 96.5}, {"smiles": "CCCCOC(=O)C1CCC[C@@H](C)N1", "note": "(stereo not given in full)", "GFP response vs DMSO": 100}, {"smiles": "CCN=C(NCC)SC1CC(=O)N(c2cccc(OCC)c2)C1=O", "note": "(stereo not given)", "GFP response vs DMSO": 98.4}, {"smiles": "COc1ccc(NC2=C(Cl)C(=O)N(CCc3ccccc3)C2=O)c(OC)c1", "GFP response vs DMSO": 97.2}, {"smiles": "COc1ccccc1-c1noc(CCC(=O)Nc2cccc(C(F)(F)F)c2)n1", "GFP response vs DMSO": 98.5}, {"smiles": "COc1ccc(-c2csc(N(CC(C)C)C(=O)c3ccco3)n2)cc1", "GFP response vs DMSO": 97.7}, {"smiles": "CC(=O)Nc1ccc(-c2csc(NC(=O)c3ccc(C)o3)n2)cc1", "GFP response vs DMSO": 99.8}, {"smiles": "CNc1cc(CSC)nc(SCc2ccc(Cl)cc2Cl)n1", "GFP response vs DMSO": 96.1}, {"smiles": "O=C1C(CSCc2ccccc2)NC(=S)N1c1ccccc1", "note": "(stereo not given)", "GFP response vs DMSO": 101}, {"smiles": "COCCn1c(=N)c(C(=O)NCc2ccco2)cc2c(=O)n3ccccc3nc21", "GFP response vs DMSO": 93.5}, {"smiles": "Cc1ccc(-c2csc(NC(=O)c3ccno3)n2)cc1", "GFP response vs DMSO": 96.5}, {"smiles": "Cc1cccc(CN2CCSc3sccc3C2=O)c1", "GFP response vs DMSO": 96.5}, {"smiles": "COC(=O)c1ccc(/C=C/C(=O)c2ccc(OC)cc2)cc1", "GFP response vs DMSO": 101}, {"smiles": "CCOC(=O)CCS(=O)(=O)c1nc(-c2ccccc2)cc(C(F)(F)F)n1", "GFP response vs DMSO": 93.5}, {"smiles": "CCCN(Cc1nnc(-c2ccccc2Cl)o1)C(=O)c1cc([N+](=O)[O-])cc([N+](=O)[O-])c1", "GFP response vs DMSO": 96.1}, {"smiles": "COc1ccc(-c2[nH]ncc2N=Nc2ccccc2)cc1", "GFP response vs DMSO": 96.6}, {"smiles": "Cc1cccc(Cn2cc(/C=C/[N+](=O)[O-])c3ccccc32)c1", "GFP response vs DMSO": 98}, {"smiles": "OC1(c2ccc(F)cc2)CSC(=Nc2cccnc2)N1Cc1ccco1", "note": "(stereo not given)", "GFP response vs DMSO": 98.7}, {"smiles": "COc1cc(/C=C2\\N=C(C)OC2=O)cc(Cl)c1OC(C)=O", "GFP response vs DMSO": 102}, {"smiles": "O=c1c2c(-c3ccc(Cl)cc3)csc2ncn1/N=C/c1cccc([N+](=O)[O-])c1O", "GFP response vs DMSO": 98.6}, {"smiles": "O=[N+]([O-])c1cc(O)c2ncccc2c1", "GFP response vs DMSO": 97.5}, {"smiles": "CCc1nnc(NC(=O)c2ccc(S(=O)(=O)N(CC(C)C)CC(C)C)cc2)o1", "GFP response vs DMSO": 102}, {"smiles": "CCn1c(=O)c(C(=O)NCc2ccc(OC)cc2)c(O)c2ccccc21", "GFP response vs DMSO": 98.4}, {"smiles": "CS(=O)(=O)N1N=C(c2ccco2)CC1c1ccc(Cl)cc1", "note": "(stereo not given)", "GFP response vs DMSO": 101}, {"smiles": "CC1(C)CCN2CCC(C)(C)c3c(O)ccc1c32", "GFP response vs DMSO": 107}, {"smiles": "O/C=c1\\ccc2cccc3nc(C(F)(F)F)nc1c23", "GFP response vs DMSO": 110}]}, {"test": "LAP4-GFP expression modulators in yeast, confirmation, cell-based, cherry picks, flow cytometry, mother/daughter gates (AID 2271);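 further: ratio of sample to DMSO plate mean so 100% equals DMSO level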", "settings": "S. cerevisiae LAP4-GFP strain, 3 h, at 10 µM, stronger effect = higher value, 100 means same as DMSO control", "outline": "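Material: Alexa Fluor 633-labelled Saccharomyces cerevisiae GFP-fusion strain, single-plex | Amount: Yeast cells seeded at OD600 of 0.2 | Buffer or medium: SC growth medium | Schedule: 3 h exposure, 30 °C | Measured by: HT flow cytometry, GFP fluorescence channel | Evaluation: % GFP response vs DMSO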", "values": [{"smiles": "O=C(/C=C/c1ccc(F)cc1)NC(=S)NNC(=O)c1cnccn1", "GFP response relative to DMSO": "313% (active)"}, {"smiles": "Cc1ccc(/C=C/C(=O)c2ccc(C)cc2)cc1", "GFP response relative to DMSO": "98.8% (inactive)"}, {"smiles": "Cc1nn(Cc2ccc([N+](=O)[O-])cc2)c(=O)n1-c1cccc(Cl)c1", "GFP response relative to DMSO": "96.7% (inactive)"}, {"smiles": "Cn1c(=O)[nH]c(=O)c2c1nc(N1CCCCC1)n2CCOc1ccccc1", "GFP response relative to DMSO": "98.7% (inactive)"}, {"smiles": "COC(=O)NC1CCC(CC2CCC(NC(=O)OC)CC2)CC1", "note": "(stereo not given)", "GFP response relative to DMSO": "92.8% (inactive)"}, {"smiles": "COCCNC(=O)c1ccc(Cl)c(Cl)c1", "GFP response relative to DMSO": "102% (inactive)"}, {"smiles": "COc1cc(-c2nc3ccccn3c2NCC2CCCO2)ccc1O", "note": "(stereo not given)", "GFP response relative to DMSO": "93% (inactive)"}, {"smiles": "CC(=O)Nc1ccc(NC(=O)c2nc(S(=O)(=O)Cc3cccc(C)c3)ncc2Cl)cc1", "GFP response relative to DMSO": "93.8% (inactive)"}, {"smiles": "O=C(COc1ccccc1[N+](=O)[O-])Nc1ccc(NC(=O)c2cc3ccccc3o2)cc1", "GFP response relative to DMSO": "88.7% (inactive)"}, {"smiles": "CCOC(=O)/C(=N\\NC(=O)c1ccccc1)c1ccccc1", "GFP response relative to DMSO": "107% (inactive)"}, {"smiles": "COC(=O)c1ccc(N2C(=O)CC(Sc3n[nH]c(C)n3)C2=O)cc1", "note": "(stereo not given)", "GFP response relative to DMSO": "128% (inactive)"}, {"smiles": "CC(C)C(=O)NC(c1cccs1)c1cc([N+](=O)[O-])c2cccnc2c1O", "note": "(stereo not given)", "GFP response relative to DMSO": "101% (inactive)"}, {"smiles": "Cc1ccc(/C=N/Nc2ncc(Cl)cc2Cl)s1", "GFP response relative to DMSO": "331% (active)"}, {"smiles": "CCOC(=O)Cc1csc(NC(=O)c2sc3nc4c(C)cc(C)cc4cc3c2N)n1", "GFP response relative to DMSO": "84.2% (inactive)"}, {"smiles": "Cn1cc([N+](=O)[O-])c(C(=O)Nc2nc(-c3ccc(Cl)cc3)cs2)n1", "GFP response relative to DMSO": "102% (inactive)"}, {"smiles": "CCCCOC(=O)C1CCC[C@@H](C)N1", "note": "(stereo not given in full)", "GFP response relative to DMSO": "98.9% (inactive)"}, {"smiles": "CCN=C(NCC)SC1CC(=O)N(c2cccc(OCC)c2)C1=O", "note": "(stereo not given)", "GFP response relative to DMSO": "101% (inactive)"}, {"smiles": "COc1ccc(NC2=C(Cl)C(=O)N(CCc3ccccc3)C2=O)c(OC)c1", "GFP response relative to DMSO": "102% (inactive)"}, {"smiles": "COc1ccccc1-c1noc(CCC(=O)Nc2cccc(C(F)(F)F)c2)n1", "GFP response relative to DMSO": "102% (inactive)"}, {"smiles": "COc1ccc(-c2csc(N(CC(C)C)C(=O)c3ccco3)n2)cc1", "GFP response relative to DMSO": "101% (inactive)"}, {"smiles": "CC(=O)Nc1ccc(-c2csc(NC(=O)c3ccc(C)o3)n2)cc1", "GFP response relative to DMSO": "97.9% (inactive)"}, {"smiles": "CNc1cc(CSC)nc(SCc2ccc(Cl)cc2Cl)n1", "GFP response relative to DMSO": "125% (inactive)"}, {"smiles": "O=C1C(CSCc2ccccc2)NC(=S)N1c1ccccc1", "note": "(stereo not given)", "GFP response relative to DMSO": "122% (inactive)"}, {"smiles": "COCCn1c(=N)c(C(=O)NCc2ccco2)cc2c(=O)n3ccccc3nc21", "GFP response relative to DMSO": "96.5% (inactive)"}, {"smiles": "Cc1ccc(-c2csc(NC(=O)c3ccno3)n2)cc1", "GFP response relative to DMSO": "103% (inactive)"}, {"smiles": "Cc1cccc(CN2CCSc3sccc3C2=O)c1", "GFP response relative to DMSO": "125% (inactive)"}, {"smiles": "COC(=O)c1ccc(/C=C/C(=O)c2ccc(OC)cc2)cc1", "GFP response relative to DMSO": "114% (inactive)"}, {"smiles": "CCOC(=O)CCS(=O)(=O)c1nc(-c2ccccc2)cc(C(F)(F)F)n1", "GFP response relative to DMSO": "164% (active)"}, {"smiles": "CCCN(Cc1nnc(-c2ccccc2Cl)o1)C(=O)c1cc([N+](=O)[O-])cc([N+](=O)[O-])c1", "GFP response relative to DMSO": "97.7% (inactive)"}, {"smiles": "COc1ccc(-c2[nH]ncc2N=Nc2ccccc2)cc1", "GFP response relative to DMSO": "107% (inactive)"}, {"smiles": "Cc1cccc(Cn2cc(/C=C/[N+](=O)[O-])c3ccccc32)c1", "GFP response relative to DMSO": "111% (inactive)"}, {"smiles": "OC1(c2ccc(F)cc2)CSC(=Nc2cccnc2)N1Cc1ccco1", "note": "(stereo not given)", "GFP response relative to DMSO": "102% (inactive)"}, {"smiles": "COc1cc(/C=C2\\N=C(C)OC2=O)cc(Cl)c1OC(C)=O", "GFP response relative to DMSO": "117% (inactive)"}, {"smiles": "O=c1c2c(-c3ccc(Cl)cc3)csc2ncn1/N=C/c1cccc([N+](=O)[O-])c1O", "GFP response relative to DMSO": "97.7% (inactive)"}, {"smiles": "O=[N+]([O-])c1cc(O)c2ncccc2c1", "GFP response relative to DMSO": "205% (active)"}, {"smiles": "CCc1nnc(NC(=O)c2ccc(S(=O)(=O)N(CC(C)C)CC(C)C)cc2)o1", "GFP response relative to DMSO": "98.2% (inactive)"}, {"smiles": "CCn1c(=O)c(C(=O)NCc2ccc(OC)cc2)c(O)c2ccccc21", "GFP response relative to DMSO": "97.7% (inactive)"}, {"smiles": "CS(=O)(=O)N1N=C(c2ccco2)CC1c1ccc(Cl)cc1", "note": "(stereo not given)", "GFP response relative to DMSO": "96.5% (inactive)"}, {"smiles": "CC1(C)CCN2CCC(C)(C)c3c(O)ccc1c32", "GFP response relative to DMSO": "115% (inactive)"}, {"smiles": "O/C=c1\\ccc2cccc3nc(C(F)(F)F)nc1c23", "GFP response relative to DMSO": "172% (active)"}]}]}
